Converted amounts (≈) assume the structure as drawn. The source made the active and inactive calls. No cut-off for these calls is given here.
Experiments:
Escherichia coli [1] = test: Antibacterial activity against Escherichia coli ATCC 25922 compound formulated with carboxymethylcellulose; assay type: functional, organism-based
Enterococcus faecalis [2] = test: Antibacterial activity against Enterococcus faecalis VanB ATCC 51299 after 24 hrs by disc diffusion assay; assay type: functional, organism-based
Summary of the method: (§1)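 LB broth cultures were grown to mid-log (OD600 ≈ 0.6) as for broth MIC and streaked as lawns on LB agar. Sterile filter paper discs were loaded with 10 µL of 2-fold serial dilutions (32 to 1 µg/mL) and placed on the lawns. Inhibition zones were measured after 24 h at 37 °C.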

Acinetobacter baumannii [3] = test: Antibacterial activity against Meropenem-resistant Acinetobacter baumannii after 24 hrs by disc diffusion assay; assay type: functional, organism-based
Summary of the method: (§2)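 LB-broth overnight cultures diluted 40-fold into fresh LB, shaken 1 h at 37 °C, to mid-log (OD600 ≈ 0.6). Lawn streaked on LB agar. Sterile filter-paper discs loaded with 10 µL of 2-fold serial dilutions, 32 to 1 µg/mL. Discs placed on plates, 24 h at 37 °C, then zone of inhibition measured.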

Staphylococcus aureus [4] = test: Antibacterial activity against methicillin-susceptible Staphylococcus aureus ATCC 25923 up to 64 ug/ml after 24 hrs by broth dilution assay; assay type: functional, organism-based
Summary of the method: (§3)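 Triplicate broth microdilution in LB and MH broths. Overnight LB cultures were diluted 40-fold into fresh broth and shaken 1 h at 37 °C to mid-log (OD600 ≈ 0.6). They were then diluted to 5 × 10⁵ cfu/mL into 2-fold serial dilutions from 64 to 0.03 µg/mL (≤1.28% DMSO) and held 24 h at 37 °C. MIC is the lowest concentration with no visible growth. Tetracycline, vancomycin and colistin served as positive controls.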

HEK293 = test: Cytotoxicity against HEK293 cells after 24 hrs by MTT assay; assay type: cell-based; settings: Homo sapiens, HEK293, 24 h
Escherichia coli [5] = test: Antibacterial activity against Escherichia coli ATCC 25922 up to 64 ug/ml after 24 hrs by broth dilution assay; assay type: functional, organism-based; summary of the method: as §3
Acinetobacter baumannii [6] = test: Antibacterial activity against Meropenem-resistant Acinetobacter baumannii up to 64 ug/ml after 24 hrs by broth dilution assay; assay type: functional, organism-based
Summary of the method: (§4)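 Triplicate broth microdilution in LB and in MH broth. Overnight LB cultures diluted 40-fold into fresh broth, shaken 1 h at 37 °C to mid-log (OD600 ≈ 0.6), then diluted to 5 × 10⁵ cfu/mL. Added to 2-fold serial dilutions, 64 to 0.03 µg/mL, with DMSO at most 1.28%. Incubated 24 h at 37 °C; MIC is the lowest concentration with no visible growth. Tetracycline, vancomycin and colistin served as positive controls.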

Pseudomonas aeruginosa [7] = test: Antibacterial activity against Meropenem-resistant Pseudomonas aeruginosa up to 64 ug/ml after 24 hrs by broth dilution assay; assay type: functional, organism-based; summary of the method: as §4
HepG2 = test: Cytotoxicity against human HepG2 cells after 24 hrs by MTT assay; assay type: cell-based; settings: HepG2, 24 h
Bacillus subtilis = test: Antibacterial activity against Bacillus subtilis ATCC 6051 compound formulated with carboxymethylcellulose; assay type: functional, organism-based
Klebsiella pneumoniae [8] = test: Antibacterial activity against Klebsiella pneumoniae ATCC 700603 up to 64 ug/ml after 24 hrs by broth dilution assay; assay type: functional, organism-based; summary of the method: as §3
Enterococcus faecalis [9] = test: Antibacterial activity against Enterococcus faecalis VanB ATCC 51299 up to 64 ug/ml after 24 hrs by broth dilution assay; assay type: functional, organism-based; summary of the method: as §3
Pseudomonas aeruginosa [10] = test: Antibacterial activity against Meropenem-resistant Pseudomonas aeruginosa after 24 hrs by disc diffusion assay; assay type: functional, organism-based; summary of the method: as §2
Pseudomonas aeruginosa [11] = test: Antibacterial activity against Pseudomonas aeruginosa ATCC 10145 compound formulated with carboxymethylcellulose; assay type: functional, organism-based
Klebsiella pneumoniae [12] = test: Antibacterial activity against Klebsiella pneumoniae ATCC 700603 after 24 hrs by disc diffusion assay; assay type: functional, organism-based; summary of the method: as §1
Staphylococcus aureus [13] = test: Antibacterial activity against methicillin-susceptible Staphylococcus aureus ATCC 25923 after 24 hrs by disc diffusion assay; assay type: functional, organism-based; summary of the method: as §1
Escherichia coli [14] = test: Antibacterial activity against Escherichia coli ATCC 25922 after 24 hrs by disc diffusion assay; assay type: functional, organism-based; summary of the method: as §1
Staphylococcus aureus [15] = test: Antibacterial activity against methicillin-susceptible Staphylococcus aureus ATCC 25923 compound formulated with carboxymethylcellulose; assay type: functional, organism-based
[16] = Protein binding in LB assay broth (above 30 kDa) by ultra filtration method; assay type: ADME; settings: read-out: PB (converted)
[17] = Kinetic solubility in phosphate buffer at pH 7.4; assay type: physicochemical
[18] = Thermodynamic solubility in phosphate buffer at pH 7.4 after 72 hrs; assay type: physicochemical; settings: read-out: Therm_solubility
[19] = Kinetic solubility in water; assay type: physicochemical
[20] = Thermodynamic solubility in water after 72 hrs; assay type: physicochemical; settings: read-out: Therm_solubility

Cc1cc(=O)n2nc(CC(=O)c3ccccc3)nc2[nH]1 [ESSRAMYCIN]
inhibition (Escherichia coli [1]): inactive | inhibition (Enterococcus faecalis [2]): inactive | inhibition (Acinetobacter baumannii [3]): inactive | inhibition (Staphylococcus aureus [4]): inactive | IC50 (HEK293): > 200 µM | inhibition (Escherichia coli [5]): inactive | inhibition (Acinetobacter baumannii [6]): inactive | inhibition (Pseudomonas aeruginosa [7]): inactive | IC50 (HepG2): > 200 µM | inhibition (Bacillus subtilis): inactive | inhibition (Klebsiella pneumoniae [8]): inactive | inhibition (Enterococcus faecalis [9]): inactive | inhibition (Pseudomonas aeruginosa [10]): inactive | inhibition (Pseudomonas aeruginosa [11]): inactive | inhibition (Klebsiella pneumoniae [12]): inactive | inhibition (Staphylococcus aureus [13]): inactive | inhibition (Escherichia coli [14]): inactive | inhibition (Staphylococcus aureus [15]): inactive

Cc1cc(=O)n2nc(CC(=O)c3ccccc3)[nH]c2n1 [ESSRAMYCIN]
fraction unbound [16]: 0.93 | solubility kinetic [17]: 150 µg/mL (≈ 559 µM) | solubility thermodynamic at 72 h [18]: 898 µg/mL (≈ 3350 µM) | solubility kinetic [19]: 150 µg/mL (≈ 559 µM) | solubility thermodynamic at 72 h [20]: 175 µg/mL (≈ 652 µM)

Source: ChEMBL document CHEMBL1641400, “Synthesis of essramycin and comparison of its antibacterial activity” (J Nat Prod, 2010)
